Measurements collected from several papers.
Read-out: metabolic stability
Host: human

SMILES | sample | tested at | time | pH | notes | quantity | value
COc1ccc([C@@H]2Sc3ccccc3N(CCN(C)C)C(=O)[C@@H]2OC(C)=O)cc1 | liver microsomes |  |  |  |  | microsomal CLint | 26 µL/min/mg
O=c1ccc2cc(O)ccc2o1 | liver microsomes |  |  |  |  | microsomal CLint | 22 µL/min/mg
Cn1nc2c(=O)n(C3CC3)ncc2c1[C@](O)(c1cnc(C(F)(F)F)c(Cl)c1)C(F)(F)F | hepatocytes | 0.5 µM |  | pH 7.4 |  | hepatocyte CLint | < 0.5 µL/min/10⁶ cells
Cc1ccc(Cn2cc(C(=O)NN)c(=O)c3cc(Oc4ccccc4)ccc32)cc1 | liver microsomes | 1 µM |  |  |  | microsomal CLint | < 11.6 µL/min/mg
CC[N+]1(C)CCN(c2ccc(NC(=O)c3cccc(C)n3)cc2)CC1 | liver microsomes |  |  |  |  | microsomal CLint | < 3 µL/min/mg
O=c1ccc2ccc(O)cc2o1 | hepatocytes | 1 µM |  |  |  | hepatocyte CLint | 56 µL/min/10⁶ cells
CC(C)C[C@H](NC(=O)[C@@H]1COCCCCCC(=O)N2CC[C@H]2C(=O)N1)C(=O)[C@@]1(C)CO1 | liver microsomes | 2 µM | 1 h |  |  | scaled CLint | 29 mL/min/kg
CCC(CC)COC(=O)[C@H](C)N[P@](=O)(OC[C@@H]1C[C@@H](O)[C@H](n2cnc3c(N)ncnc32)O1)Oc1ccccc1 | liver microsomes | 1 µM |  |  |  | microsomal CLint | 2120 µL/min/mg
CC(C)C[C@H](NC(=O)[C@@H]1COCCCCCC(=O)N2CC(F)(F)C[C@H]2C(=O)N1)C(=O)[C@@]1(C)CO1 | liver microsomes | 2 µM | 1 h |  |  | scaled CLint | 57.6 mL/min/kg
CCN(CCN)c1ccc(Nc2cc(NC3CC3)n3ncc(C#N)c3n2)cc1-n1cnnc1 | hepatocytes | 1 µM |  |  | serum-free | scaled CLint | < 6.9 mL/min/kg
NC(=O)N1c2ccccc2C=Cc2ccccc21 | liver microsomes | 1 µM |  |  |  | microsomal CLint | < 3 µL/min/mg
Cn1nc2c(=O)n(C3CC3)ccc2c1[C@](O)(c1cnc(C(F)(F)F)c(Cl)c1)C(F)(F)F | hepatocytes | 0.5 µM |  | pH 7.4 |  | hepatocyte CLint | 0.5 µL/min/10⁶ cells
C[C@]1(C(=O)[C@H](Cc2ccccc2)NC(=O)[C@@H]2Cc3ccc(cc3)OCCCCCCCC(=O)N3CCC[C@H]3C(=O)N2)CO1 | liver microsomes | 2 µM | 1 h |  |  | scaled CLint | 927 mL/min/kg
O=C(O)Cc1ccccc1Nc1c(Cl)cccc1Cl | hepatocytes | 0.5 µM |  | pH 7.4 |  | hepatocyte CLint | 98.2 µL/min/10⁶ cells
C[C@]1(C(=O)[C@H](CC2=CCCC2)NC(=O)[C@@H]2COCCCCCC(=O)N3C[C@H](F)C[C@H]3C(=O)N2)CO1 | liver microsomes | 2 µM | 1 h |  |  | scaled CLint | 150 mL/min/kg
CC[C@@](O)(c1cnc(C(F)(F)F)c(Cl)c1)c1c2ccn(C3CC3)c(=O)c2nn1C | hepatocytes | 0.5 µM |  | pH 7.4 |  | hepatocyte CLint | 1.6 µL/min/10⁶ cells
O=C(O)Cc1ccccc1Nc1c(Cl)cccc1Cl | liver microsomes |  |  |  |  | scaled CLint | 174 mL/min/kg
Cn1nc2c(=O)n(C3CC3)cnc2c1[C@](O)(c1cnc(C(F)(F)F)c(Cl)c1)C(F)(F)F | hepatocytes | 0.5 µM |  | pH 7.4 |  | hepatocyte CLint | 0.5 µL/min/10⁶ cells
CCC(CC)COC(=O)[C@H](C)N[P@](=O)(OC[C@@H]1C[C@@H](O)[C@H](n2cnc3c(N)nc(F)nc32)O1)Oc1ccccc1 | liver microsomes | 1 µM |  |  |  | microsomal CLint | 1230 µL/min/mg
